Assay results collected from several papers.
Protocols differ between the studies behind these lines.
FLT3: Receptor-type tyrosine-protein kinase FLT3 (FLT3, Homo sapiens, UniProt P36888)
FLT3 D835V: Receptor-type tyrosine-protein kinase FLT3 (FLT3, Homo sapiens, UniProt P36888, D835V)
FLT3 D835H: Receptor-type tyrosine-protein kinase FLT3 (FLT3, Homo sapiens, UniProt P36888, D835H)
FLT3 D835Y: Receptor-type tyrosine-protein kinase FLT3 (FLT3, Homo sapiens, UniProt P36888, D835Y)
FLT3 autoinhibited: Receptor-type tyrosine-protein kinase FLT3, autoinhibited (FLT3, Homo sapiens, UniProt P36888)
FLT3 N841I: Receptor-type tyrosine-protein kinase FLT3 (FLT3, Homo sapiens, UniProt P36888, N841I)
FLT3 K663Q: Receptor-type tyrosine-protein kinase FLT3 (FLT3, Homo sapiens, UniProt P36888, K663Q)
FLT3 R834Q: Receptor-type tyrosine-protein kinase FLT3 (FLT3, Homo sapiens, UniProt P36888, R834Q)
FLT3 ITD: Receptor-type tyrosine-protein kinase FLT3 (FLT3, Homo sapiens, UniProt P36888, ITD)

| Structure (SMILES) | target | test | conditions | remaining binding |
| --- | --- | --- | --- | --- |
| CN(C)c1ncc(F)c(-c2cnn3ncccc23)n1 | FLT3 | binding | 1 µM | 100% |
| Cc1cnc(Nc2ccc(C(=O)N3CCC(N4CCCC4)CC3)cc2)nc1-c1cc2ccccc2s1 | FLT3 D835V | binding, competition with immobilised ligand | 1 µM | 0.6% |
| Cc1noc([C@H]2C[C@@H](c3ccc(C(F)(F)F)cc3)CN(C(=O)N3CCS(=O)(=O)C3)C2)n1 | FLT3 D835H | cell-free assay, competition with immobilised ligand | 1 µM | 100% |
| F[C@@H]1CCN(c2nccc(-c3cnn4ncccc34)n2)C1 | FLT3 D835Y | binding | 1 µM | 61% |
| O=C(c1ccc(Nc2ncc(Cl)c(-c3cc4ccccc4s3)n2)cc1)N1CCC(N2CCCC2)CC1 | FLT3 D835Y | binding, competition with immobilised ligand | 1 µM | 3.7% |
| COc1cnc(Nc2cccc(S(N)(=O)=O)c2)nc1N1CCN(c2ccccc2)CC1 | FLT3 D835H | binding, competition with immobilised ligand | 1 µM | 94% |
| c1cncc(-c2cccc(Nc3nccc(NC4CCCCC4)n3)c2)c1 | FLT3 autoinhibited | binding, competition with immobilised ligand | 10 µM | 3.6% |
| CN1CCN(c2ccc(Nc3nccc(-c4cccc([N+](=O)[O-])c4)n3)cc2C(F)(F)F)CC1 | FLT3 N841I | binding | 10 µM | 0.05% |
| C[C@@H](c1ccc(-n2cnc3c(N)ncnc32)cc1)N1CCc2nn(C)c(Cc3ccccc3)c2C1=O | FLT3 | binding, competition with immobilised ligand | 0.1 µM | 100% |
| C=CC(=O)N1CCC(C(=O)NCC(=O)N2CCN(c3nc(-c4cnc(N)nc4C(F)F)nc(N4CCOCC4)n3)CC2)CC1 | FLT3 K663Q | binding, competition with immobilised ligand | 1 µM | 100% |
| COc1cnc(Nc2cccc(S(N)(=O)=O)c2)nc1N1CCN(c2ccccc2)C(=O)C1 | FLT3 D835V | binding, competition with immobilised ligand | 1 µM | 42% |
| N[C@H]1CCN(c2nccc(-c3cnn4ncccc34)n2)C1 | FLT3 D835H | binding | 1 µM | 92% |
| CNC(=O)[C@@H]1CC[C@@H](n2c(-c3ccc4cnccc4c3)nc3ccc(C(=O)NCc4cccc(C(N)=O)c4)cc32)C1 | FLT3 R834Q | binding, competition with immobilised ligand | 1 µM | 100% |
| CCC(=O)N[C@H]1CC[C@@H](C(=O)N(C)c2ccc(-c3nc4ccccc4o3)cc2)C1 | FLT3 K663Q | cell-free assay, competition with immobilised ligand | 1 µM | 88% |
| CN(C)c1nccc(-c2cnn3ncccc23)n1 | FLT3 K663Q | binding | 1 µM | 100% |
| Nc1ncc2c(n1)-c1c([nH]c3ccc(C#CC4CC4)cc13)CCCC2 | FLT3 D835Y | binding, competition with immobilised ligand | 1 µM | 89% |
| C[C@@H]1CN(c2cc(-c3nn(C)c4ccc(OC5(C)CC5)cc34)ncn2)C[C@H](C)O1 | FLT3 autoinhibited | cell-free assay, competition with immobilised ligand | 1 µM | 77% |

| Structure (SMILES) | target | test | conditions | remaining binding |
| --- | --- | --- | --- | --- |
| O=C(Nc1c[nH]nc1C(=O)NC1CCNCC1)c1cc(F)cc(F)c1 | FLT3 N841I | binding, competition with immobilised ligand | 1 µM | 100% |
| CNCc1ccccc1-c1csc([C@@H](C)Nc2nc(C)nc3cc(OC)c(OC)cc23)c1 | FLT3 ITD | cell-free assay, competition with immobilised ligand | 1 µM | 89% |
| c1cnn2ncc(-c3ccnc(N4CCC45COC5)n3)c2c1 | FLT3 autoinhibited | binding | 1 µM | 58% |
| O=C(c1ccc(Nc2nccc(-c3cc4ccccc4s3)n2)cc1)N1CCC(N2CCCC2)CC1 | FLT3 N841I | binding, competition with immobilised ligand | 1 µM | 3.6% |
| C[C@@H]1CCN(c2nccc(-c3cnn4ncccc34)n2)C1 | FLT3 autoinhibited | binding | 1 µM | 78% |
| CS(=O)(=O)c1cc(C2(NC(=O)c3cncc4c3cnn4-c3ccc(F)cc3)CC2)ccn1 | FLT3 D835V | cell-free assay, competition with immobilised ligand | 1 µM | 100% |
| O=C(NCCCN1CCOCC1)c1ccc(Nc2nccc(-c3cc4ccccc4s3)n2)cc1 | FLT3 ITD | binding, competition with immobilised ligand | 1 µM | 50% |
| COc1ccnn2ncc(-c3ccnc(N(C)C)n3)c12 | FLT3 N841I | binding | 1 µM | 100% |
| COc1ncc2cc3ccccc3nc2c1C#N | FLT3 autoinhibited | cell-free assay, competition with immobilised ligand | 5 µM | 100% |
| CN([C@@H]1CCc2c(CC(=O)O)c3cc(S(C)(=O)=O)ccc3n2C1)S(=O)(=O)c1ccc(F)cc1 | FLT3 D835V | cell-free assay, competition with immobilised ligand | 1 µM | 99% |
| CN(CCCC(F)(F)F)c1nccc(-c2cnn3ncccc23)n1 | FLT3 D835V | binding | 1 µM | 84% |
| CS(=O)(=O)N1CCCC(NC(=O)[C@H](CCC2CCCCC2)NC(=O)c2ccc(CNC(=O)c3cnc4ccccn34)cc2)C1 (stereo partly shown) | FLT3 autoinhibited | cell-free assay, competition with immobilised ligand | 0.1 µM | 93% |
| O=C(NCC1CCOCC1)c1n[nH]cc1NC(=O)c1c(F)cccc1F | FLT3 K663Q | binding, competition with immobilised ligand | 1 µM | 91% |
| O=C(c1ccc(Nc2ncc(Cl)c(-c3ccc(Cl)s3)n2)cc1)N1CCC(N2CCCC2)CC1 | FLT3 D835V | binding, competition with immobilised ligand | 1 µM | 1.9% |
| CCN1CCN(Cc2ccc(C(=O)Nc3ccc(C)c(Oc4ccc5c(c4)CC(=O)N5)c3)cc2C(F)(F)F)CC1 | FLT3 D835H | binding, competition with immobilised ligand | 1 µM | 100% |
| CCS(=O)(=O)c1cc2cc(C[C@@](O)(CC(C)(C)c3ccc(F)cc3C(N)=O)C(F)(F)F)[nH]c2cn1 | FLT3 | cell-free assay, competition with immobilised ligand | 1 µM | 97% |
| O=C(NCCCN1CCOCC1)c1ccc(Nc2ncc(Cl)c(-c3ccc(Cl)s3)n2)cc1 | FLT3 R834Q | binding, competition with immobilised ligand | 1 µM | 7.4% |
